This note sets out measurements from ChEMBL document CHEMBL1130198, “Inhibition of tubulin polymerization by 5,6-dihydroindolo[2,1-alpha]isoquinoline derivatives” (J Med Chem, 1997).

Test [1] concerns MDA-MB-231. The experiment in a line: Inhibition of the growth of MDA-MB 231 human breast cancer cells. It counts as functional, cell-based.
Another test has as its system MCF7. The experiment in a line: Inhibition of estrogen receptor positive MCF-7 human breast cancer cell proliferation. Type of test: functional, cell-based. Summed up: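 MCF-7 cells in EMEM with 10% FCS; treatment medium contains dextran-charcoal-treated FCS; exposure ca. 8 days; glutaraldehyde fixation, crystal violet staining, optical density read at 578 nm.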

In test [2] the target is T1, Tubulin (Bos taurus, UniProt Q6B856+Q862L2+Q862F3). The experiment in a line: Inhibition of tubulin polymerization using isolated calf brain at 37 degrees C. It counts as functional.
A further test concerns the target Tubulin (Bos taurus) (UniProt Q6B856+Q862L2+Q862F3). The experiment in a line: Inhibition of colchicine binding to tubulin. It counts as functional. The settings on record: concentration not given here. In outline: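 Calf brain tubulin (prepared as for polymerization) diluted 1:10 in ice-cold PEM buffer (PIPES, EGTA, MgSO4, pH 6.6-6.7); 1 µM [3H]colchicine with 10 µM inhibitor, DMSO vehicle, 30 min at 37 °C; GTP added on ice, filtered through DEAE-cellulose, washed; tubulin-bound radioactivity by scintillation counting, tubulin-free mixtures as background. Mean of two independent experiments.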

Test [3] has as its system MDA-MB-231. As to the kind of experiment: Inhibition of estrogen receptor negative MDA-MB 231 breast cancer cell proliferation. Type of test: functional, cell-based. The settings on record: Homo sapiens. Summed up:
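MDA-MB 231 cells (hormone-independent) in McCoy-5a with 5% FCS, grown 2–3 days in 96-well plates at 37 °C, 5% CO2, then medium with test compound (DMF stock; 0.1% DMF controls) for about 4 days; glutaraldehyde fixation, 0.02% crystal violet staining, ethanol extraction, OD 578 nm versus initial density. IC50 from two independent experiments.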

For test [4], the target named is Tubulin alpha chain (Bos taurus) (UniProt P81947). As to the kind of experiment: Inhibition of colchicine binding to tubulin. The settings on record: concentration not given here.
Tubulin alpha chain (Bos taurus), sequence (P81947 whole entry, looked up): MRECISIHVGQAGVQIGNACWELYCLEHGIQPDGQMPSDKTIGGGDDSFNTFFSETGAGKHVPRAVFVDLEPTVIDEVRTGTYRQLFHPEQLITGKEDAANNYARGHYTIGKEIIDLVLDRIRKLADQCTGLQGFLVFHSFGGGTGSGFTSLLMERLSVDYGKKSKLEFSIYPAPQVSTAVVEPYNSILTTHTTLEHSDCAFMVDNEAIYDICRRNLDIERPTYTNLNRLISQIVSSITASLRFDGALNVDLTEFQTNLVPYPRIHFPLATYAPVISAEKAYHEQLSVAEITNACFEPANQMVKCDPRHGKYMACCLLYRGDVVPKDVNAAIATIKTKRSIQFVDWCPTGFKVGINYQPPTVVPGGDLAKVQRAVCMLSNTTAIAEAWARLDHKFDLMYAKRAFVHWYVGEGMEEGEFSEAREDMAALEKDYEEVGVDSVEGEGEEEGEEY
The target in test [5] is T1, Tubulin. The experiment in a line: Inhibition of tubulin polymerization using isolated calf brain. It counts as functional. In outline: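 Twice-cycled, MAP-containing calf brain microtubules depolymerized in PEMG buffer (0.8 M glutamate, pH 6.6-6.7) at 0 °C; compound in DMSO, preincubated 15 min at 37 °C, chilled, GTP added; turbidity at 350 nm over 20 min after shift from 2 to 37 °C.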

Test [6] relates to MDA-MB-231. The experiment in a line: Inhibition of estrogen receptor negative MDA-MB 231 breast cancer cell proliferation at 10 uM. It counts as functional, cell-based. The settings on record: Homo sapiens. Summed up: (§1)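 MDA-MB 231 cells grown in McCoy-5a with L-glutamine, gentamycin, NaHCO3 and 5% FCS, 5% CO2, 37 °C. Cells were seeded in 96-well plates and grown 2–3 days, then given medium containing compound; controls had 0.1% DMF. After about 4 days, cells were fixed with 1% glutaric dialdehyde, stained with 0.02% crystal violet, extracted with 70% EtOH, and OD578 was read against initial density.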

For test [7], the system named is MDA-MB-231. As to the kind of experiment: Inhibition of estrogen receptor negative MDA-MB 231 breast cancer cell proliferation at 1 uM. It counts as functional, cell-based. The settings on record: Homo sapiens. Summed up: as §1
Test [8] has as its target T1, Tubulin. As to the kind of experiment: Inhibition of tubulin polymerization using isolated calf brain at 26 degrees C. Type of test: functional.

In general, IC50 refers to the concentration that gives 50% inhibition. A lower IC50 goes with higher potency. For `CCCCC1Cc2cc(OC)ccc2-c2c(/C=N/O)c3ccc(OC)cc3n21` (stereo unspecified), the IC50 in the test with MDA-MB-231 [1] was > 10 µM.
`CCCCC1Cc2cc(OC)ccc2-c2c(/C=N/Cc3ccccc3)c3ccc(OC)cc3n21` (stereo unspecified) yielded an IC50 in the test on MDA-MB-231 [1] of 5.7 µM.
Same read-out and setting: with `CC[C@]1(O)C[C@@H]2CN(CCc3c([nH]c4ccccc34)[C@@](C(=O)OC)(c3cc4c(cc3OC)N(C)[C@H]3[C@@](O)(C(=O)OC)[C@H](OC(C)=O)[C@]5(CC)C=CCN6CC[C@]43[C@@H]65)C2)C1` [VINBLASTINE] the figure was 0.011 µM.
As for `CCCCC1Cc2cc(OC)ccc2-c2cc3cc(OC)c(OC)cc3n21` (stereo unspecified), in the test with MDA-MB-231 [1], the IC50 was > 10 µM.
On the same count and under the same terms, for `CCCCC1Cc2cc(OC)ccc2-c2c(CNC)c3ccc(OC)cc3n21` (stereo unspecified) the value was 2.1 µM.
In the case of `CCCCC1Cc2cc(O)ccc2-c2c(C(C)=O)c3ccc(O)cc3n21` (stereo unspecified), the IC50 with MCF7 came out at 2.5 µM; in the test on MDA-MB-231 [1] it was 2.2 µM.
In the case of `CCCCC1Cc2cc(O)ccc2-c2c(C=O)c3cc(O)ccc3n21` (stereo unspecified), the results for the IC50 in the test with MCF7, in the test with MDA-MB-231 [1] and at Tubulin [2] were 0.65 µM, 0.2 µM and 19 µM, respectively.
In the test with MDA-MB-231 [1], `CCCCC1Cc2cc(OC)ccc2-c2c(/C=N/C)c3ccc(OC)cc3n21` (stereo unspecified) registered an IC50 of 7.8 µM.
Broadly, the inhibition is the share of the control response that was lost under treatment. The molecule `CCCCC1Cc2cc(O)ccc2-c2c(C=O)c3ccc(O)cc3n21` (stereo in doubt; (+)-6c) [listing 1 of 2 here] came in with an inhibition at Tubulin (Bos taurus) of 69%.
Take `CCCCC1Cc2cc(O)ccc2-c2c(C#N)c3ccc(O)cc3n21` (stereo unspecified): the IC50 in the test with MCF7 came out at 0.54 µM; in the test with MDA-MB-231 [3] it was 0.3 µM; against Tubulin [2], 13 µM. Besides, the inhibition in [4] was 48%.
Turning to `CCCC1Cc2cc(O)ccc2-c2c(C=O)c3ccc(O)cc3n21` (stereo unspecified), the IC50 is 0.29 µM with MCF7 and 0.3 µM in the test with MDA-MB-231 [1].
Molecule `CCCCC1Cc2cc(OC)ccc2-c2c(CNCc3ccccc3)c3ccc(OC)cc3n21` (stereo unspecified) came in with an IC50 in the test on MDA-MB-231 [1] of 7 µM.
On the same count and under the same terms, with `CCCCC1Cc2cc(OC)ccc2-c2c(C=O)c3cc(OC)c(OC)cc3n21` (stereo unspecified) the figure was 9 µM.
For `CCCC1Cc2cc(O)ccc2-c2c(C=O)c3ccc(O)cc3n21` (single isomer, unassigned; (-)) [listing 1 of 2 here], on Tubulin [5], the IC50 is > 70 µM.
`CCCC1Cc2cc(OC)ccc2-c2c(C=O)c3ccc(OC)cc3n21` (stereo unspecified): the IC50 with MDA-MB-231 [1] is > 10 µM.
As for `CCCCC1Cc2cc(O)ccc2-c2cc3cc(O)c(O)cc3n21` (stereo unspecified), the IC50 with MCF7 and in the test with MDA-MB-231 [1] was > 10 µM each time.
`COc1cc2c(c(OC)c1OC)-c1ccc(OC)c(=O)cc1[C@@H](NC(C)=O)CC2` [COLCHICINE]: in the test on MDA-MB-231 [1], 0.03 µM corresponded to half-maximal inhibition (IC50).
As for `CCC1Cc2cc(O)ccc2-c2c(C=O)c3ccc(O)cc3n21` (stereo unspecified), the IC50 in the test on MCF7 is 2.5 µM; in the test on MDA-MB-231 [1], 2.8 µM.
`CCCCC1Cc2cc(OC)ccc2-c2c(C#N)c3cc(OC)c(OC)cc3n21` (stereo unspecified): inhibition in the test on MDA-MB-231 [1] was half-maximal at 2.7 µM (IC50).
On the same count and under the same terms, with `COc1cc([C@@H]2c3cc4c(cc3[C@H](O)[C@H]3COC(=O)[C@H]23)OCO4)cc(OC)c1OC` [PODOFILOX] the figure was 0.026 µM.
Turning to `CCCCC1Cc2cc(O)ccc2-c2c(C=O)c3ccc(O)cc3n21` (single isomer, unassigned; (-)) [listing 1 of 2 here], the IC50 against Tubulin [5] is > 60 µM.
Same read-out and setting: with `CCCCC1Cc2cc(O)ccc2-c2c(C=O)c3ccc(O)cc3n21` (stereo in doubt; (+)-6c) [listing 2 of 2 here] the figure was 3.1 µM.
With `CCCCC1Cc2cc(O)ccc2-c2c(C=O)c3cc(O)c(O)cc3n21` (stereo unspecified), the 50% inhibitory concentration (IC50) in the test on MCF7 was > 10 µM; with MDA-MB-231 [1], 3.2 µM; on Tubulin [2], 19 µM.
Turning to `CCCCC1Cc2cc(OC)ccc2-c2c(C(C)=O)c3ccc(OC)cc3n21` (stereo unspecified), the IC50 in the test on MDA-MB-231 [1] was > 10 µM.
`CCCC1Cc2cc(O)ccc2-c2c(C=O)c3ccc(O)cc3n21` (single isomer, unassigned; (-)) [listing 2 of 2 here]: the inhibition at Tubulin (Bos taurus) was 27%.
Turning to `CCCC1Cc2cc(O)ccc2-c2c(C=O)c3ccc(O)cc3n21` (single isomer, unassigned; (+)) [listing 1 of 2 here], the IC50 on Tubulin [5] turned out to be 11 µM.
As for `CCCCC1Cc2cc(OC)ccc2-c2c(C=O)c3cc(OC)ccc3n21` (stereo unspecified), in the test with MDA-MB-231 [1], the IC50 was > 10 µM.
In the case of `CCCC1Cc2cc(O)ccc2-c2c(C=O)c3ccc(O)cc3n21` (single isomer, unassigned; (+)) [listing 2 of 2 here], the inhibition on Tubulin (Bos taurus) was 53%.
`CC/C(=C(\c1ccccc1)c1ccc(OCCN(C)C)cc1)c1ccccc1` [TAMOXIFEN] registered an IC50 in the test on MCF7 of 0.15 µM.
`CCCCC1Cc2cc(OC)ccc2-c2c(C#N)c3ccc(OC)cc3n21` (stereo unspecified) showed an IC50 with MDA-MB-231 [1] of 3.1 µM.
The same measure, in the same setting: with `CCCCC1Cc2cc(OC)ccc2-c2c(C=O)c3ccc(OC)cc3n21` (stereo unspecified) the figure was 8.7 µM.
Take `CCCCC1Cc2cc(O)ccc2-c2c(C=O)c3ccc(O)cc3n21` (stereo unspecified): the values for the IC50 with MCF7 and in the test on MDA-MB-231 [1] were 0.22 µM and 1.4 µM, respectively.
As to `CCCCC1Cc2cc(O)ccc2-c2c(C#N)c3cc(O)c(O)cc3n21` (stereo unspecified), the IC50 in the test on MCF7 amounted to 2.7 µM; in the test on MDA-MB-231 [1], 3.4 µM; on Tubulin [2], 25 µM. This molecule displayed an inhibition in test [4] of 54%.
`CCCCC1Cc2cc(O)ccc2-c2c(C=O)c3ccc(O)cc3n21` (single isomer, unassigned; (-)) [listing 2 of 2 here] gave an inhibition on Tubulin (Bos taurus) of 22%.
Consider `COc1cc2c(cc1O)CC[C@@H]1[C@@H]2CC[C@]2(C)[C@@H](O)CC[C@@H]12` [2-METHOXYESTRADIOL], for which the IC50 came out at 5 µM with MDA-MB-231 [6], 0.25 µM with MDA-MB-231 [7], 60 µM on Tubulin [5] and 12 µM against Tubulin [8]. In [4], this molecule registered an inhibition of 44%.
Consider `CCCCC1Cc2cc(O)ccc2-c2c(/C=N/Cc3ccccc3)c3ccc(O)cc3n21` (stereo unspecified), for which the results for the IC50 in the test with MCF7 and in the test with MDA-MB-231 [1] were 0.26 µM and 2.1 µM, respectively.
